The results in this text go back to PubChem BioAssay AID652046 (Broad Institute, 2013).

Records with an inconclusive call do not appear. Activity calls are given as the source filed them.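 How the source made its calls: active means fitted curve falls past -35% activity change at a concentration no higher than twice the top tested dose; inconclusive means no clear call, values can overlap the other calls; inactive means the rest, including activity in the opposite direction.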

One experiment has as its system IL-1beta-stimulated NF-kB eGFP reporter/dsRed, flow cytometry, 16 h. Put plainly: IL-1beta-stimulated NF-kB eGFP reporter inhibition, dose response, selectivity assay for EBV LMP1 NF-kB inhibitor project, cell-based, dsRed control, flow cytometry, dry powder (AID 652046).
Settings: not given
The essentials: (§1)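 Assay system: HEK293 cells with NF-κB-driven eGFP and constitutive dsRed reporters | Probe or stimulus: IL-1beta stimulation | Incubation: 16 h compound exposure, 37 °C | Measured by: Flow cytometry, scatter-gated live cells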
(In general: In flow cytometry, cells or beads pass a laser one at a time.)
As to `COc1ccccc1[C@]1(C)ON(c2ccccc2C(F)(F)F)C1=O`, the AC35 is 10.7 µM. As for `O=C(C[C@@H]1C[C@H]2c3cc(NC(=O)NC4CCCC4)ccc3O[C@H]2[C@H](CO)O1)NCc1ccc(Oc2ccccc2)cc1`, the AC35 is 17.1 µM. Regarding `CS(=O)(=O)Nc1ccc2c(c1)[C@@H]1C[C@@H](CC(=O)NCc3ccc(Oc4ccccc4)cc3)O[C@@H](CO)[C@@H]1O2`, the AC35 is 0.664 µM.

For the compound `Cc1cc(C(=O)Nc2ccc3c(c2)C(=O)N(C)[C@@H]2CC[C@H](CC(=O)N[C@H](C)c4ccccc4)O[C@H]2CO3)no1`, the AC35 was 15.9 µM. On the same count and under the same terms, next, `Nc1ccn([C@@H]2O[C@H](CO)[C@@H](O)C2O)c(=O)n1` (stereo partly drawn): 19.1 µM; `CN(C)c1ccc2c(c1)[C@@H]1C[C@@H](CC(=O)NCc3cc(F)ccc3F)O[C@@H](CO)[C@@H]1O2`: 2.23 µM. For `Cc1cc(C(=O)Nc2ccc3c(c2)C(=O)N(C)[C@@H]2CC[C@H](CC(=O)NC4CCCC4)O[C@H]2CO3)no1`, the AC35 was 9.72 µM.

As to `CN(C)c1ccc2c(c1)[C@@H]1C[C@@H](CC(=O)N3CCOCC3)O[C@@H](CO)[C@@H]1O2`, the AC35 is 2.09 µM. In the case of `CN1C(=O)c2cc(NC(=O)Nc3ccccc3F)ccc2OC[C@@H]2O[C@@H](CC(=O)NCc3ccc(-c4ccccc4)cc3)CC[C@H]21`, the AC35 is 0.14 µM. For the compound `CN(C)c1ccc2c(c1)[C@@H]1C[C@@H](CC(=O)NCc3ccccc3F)O[C@@H](CO)[C@@H]1O2`, the AC35 is 20.8 µM.

As to `O=C(Nc1ccc(C(F)(F)F)cc1)Nc1ccc2c(c1)[C@H]1C[C@@H](CC(=O)N3CCc4ccccc4C3)O[C@@H](CO)[C@H]1O2`, the AC35 is 12.7 µM. With `O=C(C[C@@H]1C[C@H]2c3cc(NC(=O)Nc4ccccc4F)ccc3O[C@H]2[C@H](CO)O1)NCc1ccc(Oc2ccccc2)cc1`, the AC35 is 16.3 µM.

Test system in another experiment: not listed separately
The experiment is described as above. The settings on record: IL-1beta-stimulated NF-kB eGFP reporter/dsRed, flow cytometry, 16 h; at 18 µM (top of the series). In a few lines:
as §1
With `Cc1cc(C(=O)Nc2ccc3c(c2)C(=O)N(C)[C@@H]2CC[C@H](CC(=O)NCc4ccc(-c5ccccc5)cc4)O[C@H]2CO3)no1`, the activity change, negative = inhibition was -15.2% (inactive).

Staying with this experiment, now noted: IL-1beta-stimulated NF-kB eGFP reporter/dsRed, flow cytometry, 16 h; at 19.5 µM (top of the series).
Take `CCCNC(=O)C[C@H]1CC[C@@H]2[C@H](COc3ccc(NC(=O)c4cc(C)on4)cc3C(=O)N2C)O1`: the activity change, negative = inhibition was 2% (inactive). Take `COCCNC(=O)C[C@@H]1C[C@H]2c3cc(N(C)C)ccc3O[C@H]2[C@H](CO)O1`: the activity change, negative = inhibition is -7.46% (inactive). As for `O=C(C[C@@H]1C[C@H]2c3cc(NS(=O)(=O)c4ccc(F)cc4)ccc3O[C@H]2[C@H](CO)O1)NCc1ccc(Oc2ccccc2)cc1`, the activity change, negative = inhibition is 6.68% (inactive).

With `CN(C)c1ccc2c(c1)[C@@H]1C[C@@H](CC(=O)NCc3ccc4c(c3)OCO4)O[C@@H](CO)[C@@H]1O2`, the activity change, negative = inhibition was -8.36% (inactive).

Regarding `COc1ccccc1CNC(=O)C[C@@H]1C[C@H]2c3cc(N(C)C)ccc3O[C@H]2[C@H](CO)O1`, the activity change, negative = inhibition was 2.93% (inactive). With `CN(C)c1ccc2c(c1)[C@@H]1C[C@@H](CC(=O)NCc3ccc(Oc4ccccc4)cc3)O[C@@H](CO)[C@@H]1O2`, the activity change, negative = inhibition was 4.75% (inactive).

As for `CN1C(=O)c2cc(NS(C)(=O)=O)ccc2OC[C@@H]2O[C@@H](CC(=O)NCc3ccc(-c4ccccc4)cc3)CC[C@H]21`, the activity change, negative = inhibition is 10.3% (inactive). In the case of `CN(C)c1ccc2c(c1)[C@@H]1C[C@@H](CC(=O)NCCc3ccccc3)O[C@@H](CO)[C@@H]1O2`, the activity change, negative = inhibition was -4.63% (inactive). In the case of `CCNC(=O)C[C@H]1CC[C@@H]2[C@H](COc3ccc(NC(=O)c4cc(C)on4)cc3C(=O)N2C)O1`, the activity change, negative = inhibition is 0.718% (inactive). On to `CN(C)c1ccc2c(c1)[C@@H]1C[C@@H](CC(=O)N3CCc4ccccc4C3)O[C@@H](CO)[C@@H]1O2`, for which the activity change, negative = inhibition is 4.65% (inactive). With `CNC(=O)C[C@H]1CC[C@@H]2[C@H](COc3ccc(NC(=O)c4cc(C)on4)cc3C(=O)N2C)O1`, the activity change, negative = inhibition was -2.16% (inactive). On to `CN(C)c1ccc2c(c1)[C@@H]1C[C@@H](CC(=O)NCC3CC3)O[C@@H](CO)[C@@H]1O2`, for which the activity change, negative = inhibition is -1.79% (inactive). Same read-out and setting: with `COCCNC(=O)C[C@H]1CC[C@@H]2[C@H](COc3ccc(NC(=O)c4cc(C)on4)cc3C(=O)N2C)O1` the figure was 1.68% (inactive).

Still in this experiment, the particulars now being: IL-1beta-stimulated NF-kB eGFP reporter/dsRed, flow cytometry, 16 h; at 21 µM (top of the series).
As to `Cc1cc(C(=O)Nc2ccc3c(c2)C(=O)N(C)[C@@H]2CC[C@H](CC(=O)N[C@@H](C)c4ccccc4)O[C@H]2CO3)no1`, the activity change, negative = inhibition was 5.36% (inactive). For `Cc1cc(C(=O)Nc2ccc3c(c2)C(=O)N(C)[C@@H]2CC[C@H](CC(=O)NCc4ccc(-c5ccccc5)cc4)O[C@@H]2CO3)no1`, the activity change, negative = inhibition is 4.6% (inactive).
